Most compounds without a hit are left out; they make up all but 1.4% or so of the library.
Fh CTSL1 inh: Fasciola hepatica cathepsin L1 inhibitors, primary screen, counter-screen for PFM18AAP inhibitor project, biochemical, QFRET, fluorogenic peptide substrate; recombinant F. hepatica cathepsin L1, Z-Leu-Arg-MCA fluorescence; inhibition, % at 5.96 µM; actives 0.49% (n = 300,000); AID 1906, 2009;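 active = inhibition above the mean of all tested compounds plus 3 SD, set per screening campaign, cut at about 17% in these data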;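 also: 0% = plate median of test compound wells and 100% = 1 µM Z-Phe-Ala-diazomethylketone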
FXIa inh 1536: human FXIa protease inhibitors, primary screen, biochemical, 1536-well; inhibition, % at 5 µM; actives 0.14% (n = 220,000); purified FXIa, Boc-Glu-Ala-Arg-AMC fluorogenic substrate; AID 798, 2007;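 active = inhibition of at least 40%; inactive = inhibition below 40%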;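 also: fluorescence of freed AMC excited at 355 nm; 0% = enzyme without compound and 100% = no enzyme blank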
KLK5 inh: human KLK5 protease inhibitors, primary screen, biochemical, 1536-well. Kallikrein-5 (Homo sapiens), Q9Y337. recombinant hK5, fluorogenic AMC substrate cleavage. inhibition, % at 5 µM. actives 0.59% (n = 210,000). AID 873, 2007;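 active = inhibition of 40% or more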;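 also: 0% = enzyme controls without compound and 100% = no-enzyme blanks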
Rce1 inh: yeast Rce1p protease inhibitors, primary screen, biochemical, fluorescence, cell-free homogeneous; CAAX prenyl protease 2 (Saccharomyces cerevisiae (strain ATCC 204508 / S288c)), Q03530; yeast membranes, quenched prenylated peptide cleavage fluorescence; calls only; actives 0.27% (n = 290,000); AID 2563, 2010;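 active = fall in fluorescence gain of 50% or more versus controls, with final raw signal at or below 3038400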;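 also: plate controls were neutral control wells for no effect and wells lacking membranes for full effect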
FXIIa inh: human FXIIa protease inhibitors, primary screen, biochemical, 1536-well; Coagulation factor XII (Homo sapiens), P00748; purified FXIIa, Boc-QGR-AMC fluorogenic substrate, 2 h; inhibition, % at 5 µM; actives 0.3% (n = 220,000); AID 800, 2007; in the data active = inhibition above about 40%;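 also: 0% = enzyme with no compound and 100% = blank without enzyme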
Target sequence (P00748 20-372 limits assumed): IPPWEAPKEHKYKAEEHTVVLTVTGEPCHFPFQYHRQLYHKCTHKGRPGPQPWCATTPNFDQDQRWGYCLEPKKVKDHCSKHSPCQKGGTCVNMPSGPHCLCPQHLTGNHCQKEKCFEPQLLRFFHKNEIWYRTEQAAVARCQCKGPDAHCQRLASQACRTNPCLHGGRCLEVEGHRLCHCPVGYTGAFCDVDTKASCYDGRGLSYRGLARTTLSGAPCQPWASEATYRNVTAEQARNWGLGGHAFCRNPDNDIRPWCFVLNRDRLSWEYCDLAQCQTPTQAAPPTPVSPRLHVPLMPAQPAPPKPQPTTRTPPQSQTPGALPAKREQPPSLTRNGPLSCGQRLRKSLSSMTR
Target sequence (P00748 373-615 limits assumed): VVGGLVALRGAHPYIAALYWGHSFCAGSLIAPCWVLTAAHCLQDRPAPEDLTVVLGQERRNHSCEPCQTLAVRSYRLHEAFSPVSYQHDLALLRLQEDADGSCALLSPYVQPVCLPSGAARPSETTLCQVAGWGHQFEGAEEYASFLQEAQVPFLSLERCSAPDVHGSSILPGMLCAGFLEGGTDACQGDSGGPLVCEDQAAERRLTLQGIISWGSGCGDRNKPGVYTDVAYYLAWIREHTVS
thrombin 1536: human alpha-thrombin inhibitors, primary screen, counter-screen for coagulation protease inhibitor project, biochemical, 1536-well, fluorogenic AMC substrate. Prothrombin (Homo sapiens), P00734. Boc-VPR-AMC fluorogenic substrate cleavage. inhibition, % at 5 µM. actives 0.26% (n = 220,000);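 active = inhibition at or above 40%; inactive = inhibition below 40%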;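 also: 0% = enzyme with no compound and 100% = wells without enzyme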
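System: human alpha-thrombin protein; Compound dosing: one concentration per compound, 5 µM, with 0.2% DMSO; Timing: reaction at room temperature; Technique: AMC fluorescence, 355/460 nm; Controls: enzyme without compound as high, wells lacking enzyme as low.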
* hit, by the source's call; i = inactive; . = no result shown; + = active, no number.

SMILES	Fh CTSL1 inh	FXIa inh 1536	KLK5 inh	Rce1 inh	FXIIa inh	thrombin 1536
CN1CCN(CCCNC(=O)c2cc3c(-c4ccc(Cl)cc4)nn(C)c3s2)CC1	-3	4	-5	+	13	7
CCCCNC(=O)c1ccc(NC(C)=O)c(Cl)c1	-1	0	-1	i	10	-4
COc1ccc(-c2nc3ccccc3nc2-c2ccc(OC)c(OC)c2)cc1OC	3	.	.	i	.	.
c1cncc(-c2nc3ccccc3o2)c1	3	-8	-13	i	-8	0
COc1ccc(NC(=O)Cn2c(CCC(=O)O)ccc2-c2ccccc2)cc1	0	.	.	i	.	.
CCOC(CNC(=O)C(=O)Nc1cc2c3c(c1)CCC(=O)N3CCC2)OCC	1	.	.	i	.	.
Clc1ccccc1-c1nnc(CNC2CC2)o1	4	-6	-6	i	5	1
COc1ccc(Cl)cc1N(CC(=O)NC(C)(C)C)S(=O)(=O)c1ccc(C)c([N+](=O)[O-])c1	2	12	45*	i	20	29
Cc1ccc(S(=O)(=O)/N=C/c2ccco2)cc1	1	5	87*	i	31	104*
O=C(N/N=C/c1ccc(F)cc1)c1c(O)c2ccccc2[nH]c1=O	-3	20	-2	i	7	3
CC(C)CC(NC(=O)/C(=C\c1ccco1)NC(=O)c1ccco1)C(=O)O (stereo unspecified)	38*	.	.	i	.	.
COc1cccc(/C=N/n2c(N)c(S(=O)(=O)c3cccs3)c3nc4ccccc4nc32)c1OC	0	4	9	i	44*	18
Fc1ccc(-c2nc(-c3cccs3)[nH]c2-c2ccc(F)cc2)cc1	0	-10	-23	i	3	-7
CC(=O)O[C@H]1CC(C)(C)C(=C=C/C(C)=C/C=C/C(C)=C/C=C/C=C(C)/C=C/C=C(\C)C(=O)C[C@@]23O[C@]2(C)C[C@@H](O)CC3(C)C)[C@](C)(O)C1	34*	4	3	i	12	-1
Cc1ccc(C)c(NC(=O)Cn2nnc(C(=O)Nc3c(C)cccc3C)c2N)c1	-1	-2	52*	i	13	5
CCOC(=O)C(=CNc1cccc(C)c1C)C(=O)OCC	2	-9	7	i	19	45*
Cc1ccc(N2C(=O)C(Cl)=C(NCCO)C2=O)c(C)c1	-4	3	0	i	10	-3
c1cc2c(cc1C1CCCCC1)c1c3n2CCCNC3CCC1 (stereo unspecified)	0	-4	-5	i	11	3
C#CCOCCOCCOCCNc1nc(N2CCN(C(=O)Cn3cc(CCCCN)nn3)CC2)nc(N2CCN(C(=O)[C@H](C)n3cc(CCCN=C(N)N)nn3)CC2)n1	.	-6	1	i	7	38
c1ccc(Cc2nnc3sc(-c4cccnc4)nn23)cc1	22*	5	3	i	12	6
COC(=O)CN(C#N)c1nc(C)cc(C)n1	8	-2	1	i	10	1
Cc1cc(C(=O)Cn2nc(C(=O)O)c3ccccc3c2=O)c(C)n1-c1cccc(C(F)(F)F)c1	6	72*	24	i	24	17
Cc1ccc(C)c(Nc2cc(C(=O)NCc3cccnc3)c3ccccc3n2)c1	5	2	1	i	10	0
CC(C)N=Cc1c(O)[nH]c2ccccc12	1	14	-15	i	46*	4
COc1ccc(CCNC(=O)C2CCC(CNS(=O)(=O)c3ccccc3)CC2)cc1OC (stereo unspecified)	1	29	21	i	26	53*
O=C(Nc1ccc(N2CCOCC2)c(Cl)c1)c1cc2ccccc2o1	-1	4	-8	+	14	-1
CC(C)N(C(=O)CN(C#N)c1nc(N(C)C)nc(N(C)C)n1)c1ccccc1	0	-8	-1	i	6	-2
CC(C)c1ccc(S(=O)(=O)/N=C2\C=C(NS(=O)(=O)c3ccccc3)C(=O)c3ccccc32)cc1	2	.	.	i	.	.

Bioassay records (PubChem)
